pIC50: −log10 of the molar value. Values after ≈ are worked out from the molar mass of the structure shown. “Also recorded” adds a separate entry of the source.
What was measured:
BALB/c mice [1] = test: Sub-acute; format: in vivo
Summary of the method: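 Sub-acute oral toxicity per OECD 407 in BALB/c mice. Test compounds are given orally daily for 28 consecutive days at 1000 or 500 mg/kg b. wt/day, in water or PEG-400. Vehicle controls receive water or PEG-400 at 200 μL/day/mouse. Body weight, food and water intake, behaviour and toxicity signs are recorded. Liver sections (5 μm) are H&E-stained for light microscopy.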

BALB/c mice [2] = test: Acute oral toxicity in mice; format: in vivo; conditions: for maximum acute tolerance dose: BALB/c mice
[3] = Oral bioavailability in mice, plasma RP-HPLC; format: in vivo, BALB/c mice
Aqueous solubility = format: physicochemical; conditions: water
HCV NS3/4A protease = HCV NS3/4A protease (Hepatitis C virus, UniProt P26662); test: HCV NS3/4A protease fluorimetric activity assay; format: biochemical
Summary of the method: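 Purified single-chain NS3/4A (scNS3/4A, 0.1 μM) is pre-incubated with test compound, then purified EGFP-NS5A/B-CBD fusion substrate (0.5 μM) is added for 1 h at 37 °C. Cellulose slurry stops the reaction; after centrifugation, supernatant fluorescence is read at 484/538 nm. Compounds are screened at 50 μM, with dose response over 10–100 μM. Activity is relative to a no-compound reaction (100%); telaprevir is the positive control.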

trypsin = trypsin (Sus scrofa, UniProt P00761); test: Cellular serine protease; format: biochemical; conditions: up to 250 μM
Summary of the method: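 Trypsin is pre-incubated with increasing test compound concentrations, then FITC-labelled casein substrate is added for 1 h at 37 °C. The reaction is stopped with trichloroacetic acid (6.1 N) and centrifuged. Supernatant fluorescence is read at excitation 485 nm and emission 538 nm. Activity is expressed relative to a no-compound reaction (100%); G. max trypsin inhibitor is the positive control.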

Huh7.5 cells = test: Cell viability MTT assay; format: cell-based; conditions: up to 5 mM
Summary of the method: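 Huh7.5 cells are seeded at 2 × 10^4 per well in DMEM with 10% serum and incubated overnight at 37 °C. After 12 h, cells are treated with a range of test compound concentrations, and viability is read by MTT. Untreated cells serve as control. Data are mean ± SD of three independent experiments; CC50 is taken from the dose response.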

[4] = system: Huh7 cells harboring HCV monocistronic replicon genotype 2a (Rep2a); test: HCV replication assay in Rep2a cell line; format: cell-based, HCV genotype 2a; conditions: at 250 μM, compared with Telaprevir
[5] = BALB/c, mouse, plasma, po, 500 mg/kg

Chain of HCV NS3/4A protease (P26662 1027-1208, other chains not shown): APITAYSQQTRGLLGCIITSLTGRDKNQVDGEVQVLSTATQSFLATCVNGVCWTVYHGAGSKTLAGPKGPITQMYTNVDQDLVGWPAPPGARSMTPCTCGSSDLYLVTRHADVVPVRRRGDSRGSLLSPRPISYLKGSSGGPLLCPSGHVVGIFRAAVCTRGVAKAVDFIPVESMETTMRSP
Chain of trypsin (P00761 9-231): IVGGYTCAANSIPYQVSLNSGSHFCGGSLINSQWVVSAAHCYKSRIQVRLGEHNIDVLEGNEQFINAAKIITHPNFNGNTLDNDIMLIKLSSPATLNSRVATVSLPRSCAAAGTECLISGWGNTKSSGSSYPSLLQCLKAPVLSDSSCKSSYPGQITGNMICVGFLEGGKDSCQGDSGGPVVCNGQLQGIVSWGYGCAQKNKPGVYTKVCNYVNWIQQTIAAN

SMILES: COC[C@@H](Cc1ccc(OC)c(OC)c1)[C@@H](COC)Cc1ccc(OC)c(OC)c1 [phyllanthin, reference compound]
- changes in general behavior and body weights (BALB/c mice [1]; 500 mg/kg b. wt/day oral in PEG-400, 28 consecutive days): did not exhibit any undesirable changes
- death of mice (BALB/c mice [2]; oral, 2000 mg/kg b. wt): 100%
- maximum acute tolerance dose (BALB/c mice [2]; oral): 1500 mg/kg b. wt
- bioavailability (plasma, up to 24 h) ([3]; 500 mg/kg b. wt p.o): could not observe any bioavailability
- absorbed concentration in plasma ([3]; 1500 mg/kg b. wt p.o): very low concentration
- solubility (Aqueous solubility): 250 µg/mL (≈ 597 µM)
- pIC50 (HCV NS3/4A protease): ~4.30

SMILES: COc1ccc(CC(CC(=O)O)C(=O)O)cc1OC (centres unmarked) [D8, 2-(3,4-Dimethoxybenzyl)succinic Acid]
- changes in general behavior and body weights (BALB/c mice [1]; 1000 mg/kg b. wt/day oral, 28 consecutive days): did not exhibit any undesirable changes
- liver histology (BALB/c mice [1]; 1000 mg/kg b. wt/day oral, 28 days): normal histology
- liver histology (BALB/c mice [2]; maximum acute tolerance dose 4000 mg/kg b. wt p.o, vs water control): normal histoarchitecture
- death of mice (BALB/c mice [2]; oral, 5000 mg/kg b. wt): 40%
- death of mice (BALB/c mice [2]; oral, 5250 mg/kg b. wt): 100%
- maximum acute tolerance dose (BALB/c mice [2]; oral): 4000 mg/kg b. wt
- tolerance dose relative to phyllanthin (BALB/c mice [2]; oral, D8 4000 vs phyllanthin 1500 mg/kg): ~2.5 times
- plasma concentration after 2 h ([3]; 500 mg/kg p.o): 595 μg mL^–1
- Cmax [3, 5]: ~595 µg/mL
- Tmax [3, 5]: 1 h
- half-life [3, 5]: 2 h
- inhibition of trypsin activity (trypsin): did not show an inhibition; also recorded: does not occur even at 250 μM
- cellular toxicity (Huh7.5 cells): did not induce any toxicity; also recorded: no perceptible cellular toxicity
- pIC50 (HCV NS3/4A protease): > 5.00
- IC90 (HCV NS3/4A protease): 50 µM
- reduction in HCV negative strand synthesis [4]: matching that of the inhibition by Telapravir

— publication PMC7254805 (ACS Omega, 2020)
